Data published in ChEMBL document CHEMBL4715736, “Identification of anticancer agents based on the thieno[2,3-b]pyridine and 1H-pyrazole molecular scaffolds” (2016).

How the values were obtained:
Format in all cases: functional
M14 = test: Growth inhibition of human M14 cells assessed as cell growth at 100 uM incubated for 48 hrs by sulforhodamine B assay relative to control; settings: read-out: Activity
MDA-MB-435 = test: Growth inhibition of human MDA-MB-435 cells assessed as cell growth at 0.01 uM incubated for 48 hrs by sulforhodamine B assay relative to control; settings: read-out: Activity
OVCAR-5 [1] = test: Growth inhibition of human OVCAR-5 cells incubated for 48 hrs by sulforhodamine B assay; settings: for CC50: read-out: LC50 (the source's name)
Method in brief: (§1)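 NCI DTP 60-line human tumour panel. Dose-response curves were run only for ligands active in the initial 10 µM screen. GI50 (concentration giving 50% of maximal inhibition of proliferation) and TGI (concentration giving total growth inhibition) were derived from these curves.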

HOP-62 [2] = test: Growth inhibition of human HOP-62 cells assessed as cell growth at 0.01 uM incubated for 48 hrs by sulforhodamine B assay relative to control; settings: read-out: Activity
786-0 = test: Growth inhibition of human 786-0 cells assessed as cell growth at 1 uM incubated for 48 hrs by sulforhodamine B assay relative to control; settings: read-out: Activity
Method in brief: (§2)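 NCI Developmental Therapeutics Program NCI60 panel. Compounds that were active in the 10 µM one-dose screen went on to dose–response testing. Growth at each concentration is expressed relative to untreated control (100%). GI50 (concentration giving 50% of maximal inhibition of proliferation) and TGI (concentration giving total growth inhibition) were derived from the curves.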

MDA-MB-468 = test: Growth inhibition of human MDA-MB-468 cells incubated for 48 hrs by sulforhodamine B assay; settings: for CC50: read-out: LC50 (the source's name)
Method in brief: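 NCI60 panel at the NCI Developmental Therapeutics Program. Only compounds active in the 10 µM screen went to dose-response testing. GI50, the concentration giving 50% of maximal inhibition of proliferation, and TGI, the concentration giving total growth inhibition, were derived from the dose-response curves.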

BT-549 = test: Growth inhibition of human BT-549 cells assessed as cell growth at 0.1 uM incubated for 48 hrs by sulforhodamine B assay relative to control; settings: read-out: Activity
OVCAR-3 = test: Growth inhibition of human OVCAR-3 cells assessed as cell growth at 1 uM incubated for 48 hrs by sulforhodamine B assay relative to control; settings: read-out: Activity
OVCAR-5 [3] = test: Growth inhibition of human OVCAR-5 cells assessed as cell growth at 0.01 uM incubated for 48 hrs by sulforhodamine B assay relative to control; settings: read-out: Activity
NCI/ADR-RES [4] = test: Growth inhibition of human NCI/ADR-RES cells assessed as cell growth at 0.1 uM incubated for 48 hrs by sulforhodamine B assay relative to control; settings: read-out: Activity
COLO 205 = test: Growth inhibition of human COLO 205 cells assessed as cell growth at 100 uM incubated for 48 hrs by sulforhodamine B assay relative to control; settings: read-out: Activity; method in brief: as §2
HT-29 = test: Growth inhibition of human HT-29 cells assessed as cell growth at 100 uM incubated for 48 hrs by sulforhodamine B assay relative to control; settings: read-out: Activity
MOLT-4 = test: Growth inhibition of human MOLT-4 cells assessed as cell growth at 100 uM incubated for 48 hrs by sulforhodamine B assay relative to control; settings: read-out: Activity
OVCAR-5 [5] = test: Growth inhibition of human OVCAR-5 cells assessed as cell growth at 0.1 uM incubated for 48 hrs by sulforhodamine B assay relative to control; settings: read-out: Activity
Malme-3M [6] = test: Growth inhibition of human Malme-3M cells assessed as cell growth at 0.1 uM incubated for 48 hrs by sulforhodamine B assay relative to control; settings: read-out: Activity
SN12C = test: Growth inhibition of human SN12C cells assessed as cell growth at 1 uM incubated for 48 hrs by sulforhodamine B assay relative to control; settings: read-out: Activity
T47D [7] = test: Growth inhibition of human T47D cells assessed as cell growth at 100 uM incubated for 48 hrs by sulforhodamine B assay relative to control; settings: read-out: Activity
SR = test: Growth inhibition of human SR cells assessed as cell growth at 1 uM incubated for 48 hrs by sulforhodamine B assay relative to control; settings: read-out: Activity
KM12 = test: Growth inhibition of human KM12 cells assessed as cell growth at 1 uM incubated for 48 hrs by sulforhodamine B assay relative to control; settings: read-out: Activity
A549 = test: Growth inhibition of human A549/ATCC cells assessed as cell growth at 0.1 uM incubated for 48 hrs by sulforhodamine B assay relative to control; settings: read-out: Activity; method in brief: as §2
CAKI-1 = test: Growth inhibition of human CAKI-1 cells assessed as cell growth at 1 uM incubated for 48 hrs by sulforhodamine B assay relative to control; settings: read-out: Activity; method in brief: as §2
NCI-H226 [8] = test: Growth inhibition of human NCI-H226 cells assessed as cell growth at 1 uM incubated for 48 hrs by sulforhodamine B assay relative to control; settings: read-out: Activity
T47D [9] = test: Growth inhibition of human T47D cells assessed as cell growth at 0.1 uM incubated for 48 hrs by sulforhodamine B assay relative to control; settings: read-out: Activity
NCI-H226 [10] = test: Growth inhibition of human NCI-H226 cells assessed as cell growth at 0.01 uM incubated for 48 hrs by sulforhodamine B assay relative to control; settings: read-out: Activity
Malme-3M [11] = test: Growth inhibition of human Malme-3M cells assessed as cell growth at 100 uM incubated for 48 hrs by sulforhodamine B assay relative to control; settings: read-out: Activity
HOP-62 [12] = test: Growth inhibition of human HOP-62 cells assessed as cell growth at 0.1 uM incubated for 48 hrs by sulforhodamine B assay relative to control; settings: read-out: Activity
SF-295 = test: Growth inhibition of human SF-295 cells assessed as cell growth at 100 uM incubated for 48 hrs by sulforhodamine B assay relative to control; settings: read-out: Activity
RPMI-8226 = test: Growth inhibition of human RPMI-8226 cells assessed as cell growth at 100 uM incubated for 48 hrs by sulforhodamine B assay relative to control; settings: read-out: Activity
SK-MEL-5 = test: Growth inhibition of human SK-MEL-5 cells assessed as cell growth at 1 uM incubated for 48 hrs by sulforhodamine B assay relative to control; settings: read-out: Activity
NCI/ADR-RES [13] = test: Growth inhibition of human NCI/ADR-RES cells assessed as cell growth at 100 uM incubated for 48 hrs by sulforhodamine B assay relative to control; settings: read-out: Activity
Hs-578T = test: Growth inhibition of human Hs-578T cells assessed as cell growth at 1 uM incubated for 48 hrs by sulforhodamine B assay relative to control; settings: read-out: Activity
UO-31 = test: Growth inhibition of human UO-31 cells assessed as cell growth at 0.1 uM incubated for 48 hrs by sulforhodamine B assay relative to control; settings: read-out: Activity
TK-10 = test: Growth inhibition of human TK-10 cells assessed as cell growth at 100 uM incubated for 48 hrs by sulforhodamine B assay relative to control; settings: read-out: Activity
PC-3 [14] = test: Growth inhibition of human PC-3 cells incubated for 48 hrs by sulforhodamine B assay; method in brief: as §1
PC-3 [15] = test: Growth inhibition of human PC-3 cells assessed as cell growth at 1 uM incubated for 48 hrs by sulforhodamine B assay relative to control; settings: read-out: Activity
UACC-62 = test: Growth inhibition of human UACC-62 cells assessed as cell growth at 0.1 uM incubated for 48 hrs by sulforhodamine B assay relative to control; settings: read-out: Activity

SMILES	growth at 100 µM (M14)	growth at 0.01 µM (MDA-MB-435)	GI50 (OVCAR-5 [1])	TGI (OVCAR-5 [1])	CC50 (OVCAR-5 [1])	growth at 0.01 µM (HOP-62 [2])	growth at 1 µM (786-0)	GI50 (MDA-MB-468)	CC50 (MDA-MB-468)	growth at 1 µM (OVCAR-3)	growth at 0.01 µM (OVCAR-5 [3])	growth at 0.1 µM (NCI/ADR-RES [4])	growth at 100 µM (COLO 205)	growth at 100 µM (MOLT-4)	growth at 0.1 µM (OVCAR-5 [5])	growth at 0.1 µM (Malme-3M [6])	growth at 1 µM (SN12C)	growth at 100 µM (T47D [7])	growth at 1 µM (SR)	growth at 1 µM (KM12)	further results
CCc1ccccc1NC(=O)c1sc2nc3c(cc2c1N)C(=O)CCC3	7%	92%	39.2 nM	> 100 µM	> 100 µM	91%	38%	209 nM	> 100 µM	12%	84%	88%	-72%	31%	83%	84%	40%	-5%	20%	21%	TGI (MDA-MB-468): 44.7 µM; growth at 0.1 µM (BT-549): 101%; growth at 100 µM (HT-29): -7%; growth at 0.1 µM (A549): 88%; growth at 1 µM (CAKI-1): 33%; growth at 1 µM (NCI-H226 [8]): 63%; growth at 0.1 µM (T47D [9]): 102%; growth at 0.01 µM (NCI-H226 [10]): 89%; growth at 100 µM (Malme-3M [11]): -5%; growth at 0.1 µM (HOP-62 [12]): 82%; growth at 100 µM (SF-295): -2%; growth at 100 µM (RPMI-8226): -5%; growth at 1 µM (SK-MEL-5): 11%; growth at 100 µM (NCI/ADR-RES [13]): -6%; growth at 1 µM (Hs-578T): 18%; growth at 0.1 µM (UO-31): 85%; growth at 100 µM (TK-10): 13%
Cc1ccc(NC(=O)c2sc3nc4c(cc3c2N)C(=O)CCC4)cc1C	4%	95%	2290 nM	> 100 µM	> 100 µM	89%	40%	229 nM	> 100 µM	3%	89%	102%	-56%	-6%	87%	86%	41%	-13%	25%	24%	growth at 0.1 µM (BT-549): 108%; growth at 100 µM (HT-29): -23%; growth at 0.1 µM (A549): 98%; growth at 1 µM (CAKI-1): 41%; growth at 1 µM (NCI-H226 [8]): 68%; growth at 0.1 µM (T47D [9]): 97%; growth at 0.01 µM (NCI-H226 [10]): 90%; growth at 100 µM (Malme-3M [11]): 28%; growth at 0.1 µM (HOP-62 [12]): 86%; growth at 100 µM (SF-295): 12%; growth at 100 µM (RPMI-8226): -9%; growth at 1 µM (SK-MEL-5): 21%; growth at 100 µM (NCI/ADR-RES [13]): 4%; growth at 1 µM (Hs-578T): 16%; growth at 0.1 µM (UO-31): 81%; growth at 100 µM (TK-10): 47%
CCc1cccc(C)c1NC(=O)c1sc2nc3c(cc2c1N)C(=O)CCC3	-17%	92%	2600 nM	> 100 µM	> 100 µM	94%	36%	261 nM	> 100 µM	10%	87%	99%	-31%	-9%	88%	86%	45%	-10%	17%	24%	GI50 (PC-3 [14]): 454 nM; TGI (PC-3 [14]): > 100 µM; CC50 (PC-3 [14]; read-out: LC50 (the source's name)): > 100 µM; TGI (MDA-MB-468): 60.6 µM; growth at 1 µM (PC-3 [15]): 31%; growth at 0.1 µM (UACC-62): 88%; growth at 0.1 µM (A549): 93%; growth at 1 µM (CAKI-1): 31%; growth at 1 µM (NCI-H226 [8]): 67%; growth at 0.1 µM (T47D [9]): 91%; growth at 0.01 µM (NCI-H226 [10]): 96%; growth at 100 µM (Malme-3M [11]): -1%; growth at 0.1 µM (HOP-62 [12]): 92%; growth at 100 µM (SF-295): 1%; growth at 100 µM (RPMI-8226): -39%; growth at 1 µM (SK-MEL-5): 6%; growth at 100 µM (NCI/ADR-RES [13]): 1%; growth at 1 µM (Hs-578T): 20%; growth at 0.1 µM (UO-31): 82%
